# A selection: hits, their analogues and other compounds. The true share with any hit is near 4%.
# CHOP inhibitor – inhibitors of CHOP promoter induction, primary screen, cell-based, unfolded protein response, luciferase reporter; CHO-K1 CHOP-promoter luciferase, tunicamycin-induced, 15-18 h; inhibition, % at 10 µM; actives 3.8% (n = 220,000); AID 2732, 2010;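 active = compounds that reduced the stress-induced luciferase reporter signal by more than about 70% of percent inhibition, limit read from the data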;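 also: 0% = tunicamycin plus vehicle and 100% = wells without tunicamycin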
# Hsp70 activator – Hsp70 transcriptional activators, primary screen, cell-based, HeLa, Hsp70 promoter luciferase, luminescence, 10 µM; actives 0.04% (n = 200,000); HeLa Hsp70 promoter luciferase reporter; scaled: vehicle 0, proteasome-inhibitor control 100%; activation, % at 10 µM; AID 1203, 2008;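 active = activation above the mean across all tested compounds plus 3 SD, cutoff set per campaign, cut at about 5.5% in these data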;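 also: 100% = MG132 at 30 µM as the positive control and 0% = DMSO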
# Mdm2 ligase inh – MDM2-luciferase reporter signal enhancers, primary screen, MDM2 E3 ligase inhibitor project, cell-based, luminescence, 1536-well; E3 ubiquitin-protein ligase Mdm2 (Homo sapiens), Q00987; cell-based MDM2 ubiquitination luciferase reporter, 2 h; 0 = plate control, 100 = twice control, blank-subtracted; signal enhancement, % at 5 µM; actives 0.11% (n = 210,000); AID 1230, 2008;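 active = signal enhancement of 30% or more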;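 also: luminescence tracks abundance of the self-degrading MDM2-luciferase fusion protein; higher signal means inhibition of MDM2 E3 ligase activity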
# Target sequence (Q00987 whole entry, looked up, the tested form may be a part): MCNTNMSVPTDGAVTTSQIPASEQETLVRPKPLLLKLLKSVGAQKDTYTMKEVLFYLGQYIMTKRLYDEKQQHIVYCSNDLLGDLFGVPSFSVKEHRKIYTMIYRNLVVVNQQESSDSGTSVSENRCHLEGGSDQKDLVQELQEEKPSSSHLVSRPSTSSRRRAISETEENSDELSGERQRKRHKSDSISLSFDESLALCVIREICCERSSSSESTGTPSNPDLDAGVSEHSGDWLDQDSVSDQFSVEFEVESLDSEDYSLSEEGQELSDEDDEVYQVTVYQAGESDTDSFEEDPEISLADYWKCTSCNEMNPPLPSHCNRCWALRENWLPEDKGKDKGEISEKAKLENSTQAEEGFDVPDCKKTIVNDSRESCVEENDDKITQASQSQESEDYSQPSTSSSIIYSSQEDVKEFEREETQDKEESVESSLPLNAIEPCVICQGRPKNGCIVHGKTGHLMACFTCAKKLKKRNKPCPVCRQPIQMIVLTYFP
#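 Buffer or medium: Cells held in DMEM | Assay system: Stable mammalian line carrying autodegrading MDM2–luciferase fusion reporter | Quantity: 2000 cells/well | Times: 4 h settle plus 2 h compound, 37 °C | Doses: One concentration, 5 µM, with 0.2% DMSO | Technique: Luminescence with SteadyLite reagent, 15 min at room temperature | Benchmarks: Plate controls and plate blanks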
# S1P3 antag – S1P3 receptor antagonists, primary screen, cell-based | Sphingosine 1-phosphate receptor 3 (Homo sapiens), Q99500 | CHO S1P3 NFAT-BLA reporter, FRET fluorescence, antagonist mode | inhibition, % at 4.98 µM | actives 0.27% (n = 170,000) | AID 485, 2006;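 active = inhibition above the plate cutoff, the mean inhibition of test wells on that plate plus 3 SD, cut at about 28% in these data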;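 also: cells challenged with S1P at its EC80 of 0.8 µM; blue over green emission ratio from cleaved BLA substrate after 4 h stimulation; 0% = S1P-stimulated wells and 100% = unstimulated DMSO-only wells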
# * hit, by the source's call; x = no result shown.
SMILES,CHOP inhibitor,Hsp70 activator,Mdm2 ligase inh,S1P3 antag
O=C1c2ccccc2C(Nc2ccccc2)N1c1ccc(Cl)cn1 (configuration not stated),64,0,-13,x
Cc1sc2ncnc(SCc3ccco3)c2c1C,71*,0,-17,-11
O=C1c2cccc3cccc(c23)C(=O)N1CCc1ccccc1,-25,0,-6,7
Cc1noc(C)c1CSc1nc2ccccc2c(=O)n1-c1ccc(Cl)cc1,59,0,4,x
C=CCSc1nc2ccccc2n1C(=O)/C=C/c1ccc(OC)c(OC)c1,109*,0,5,x
OC(CNc1ccccc1)COc1ccc(OCC(O)CNc2ccccc2)cc1 (configuration not stated),65,0,-87,x
CC(C)(C)c1cc(CCC(=O)NNC(=S)NC(=O)c2ccccc2)cc(C(C)(C)C)c1O,109*,0,-4,-5
O=C(CCCN1C(=O)/C(=C/c2ccccc2Cl)SC1=S)NNC(=O)c1cccnc1,53,x,-13,-2
Cc1ccc(NC(=O)C(OC(=O)c2ccc(NC(N)=O)cc2)c2ccccc2)cc1Cl (configuration not stated),91*,0,-10,-5
Clc1cc(Cl)c(OCc2nc(-c3ccccn3)no2)cc1Cl,96*,0,-48,-3
Cc1ccc(N=C(NOC(=O)c2ccccc2)c2nonc2N)c(C)c1,53,0,5,x
CC(C)c1nc2sc3c(NCc4ccccc4)ncnc3c2c2c1COC(C)(C)C2,65,0,-13,x
C=CCOC(=O)c1c(C)nc2cc3c(cc2c1C)OCO3,19,0,-14,-11
CCS(=O)(=O)N1Cc2ccccc2CC1C(=O)OCC(=O)Nc1ccc(SC(F)F)cc1 (configuration not stated),93*,0,-13,x
CC(C)c1nnc(NC(=O)CC(=O)Nc2ccccc2C(=O)O)s1,37,0,7,-38
CCCCN(CCCC)c1nc2ccccc2nc1NS(=O)(=O)c1ccc(NC(C)=O)cc1,88*,0,-15,x
O=S(=O)(NCCc1ccccc1)c1ccc(Cl)nc1,16,0,0,-10
CCCCNC1=CC(=O)C(=O)c2ccccc21,25,0,-17,18
CC(/C=C/C=C/c1ccccc1)=N/NC(=O)CNc1ccc(C)cc1,82*,0,-3,x
O=c1[nH]nc(Cc2ccc(Cl)cc2Cl)c2ccccc12,80*,0,-3,x
Cc1ccccc1OCC(=O)NC(=S)Nc1ccc(S(=O)(=O)NC2CCCCC2)cc1,77*,0,-26,x
CSc1ccccc1NC(=O)c1cc(-c2cccnc2)nc2ccc(Br)cc12,104*,0,-14,-11
CC(C)(C)NC(=O)NCc1cccnc1,8,x,3,-1
COc1ccc2c(=O)cc(-c3ccccc3)n(C)c2c1,32,0,x,x
CC1Cc2ccccc2N1S(=O)(=O)c1cccc(C(=O)NCCCO)c1 (configuration not stated),11,0,-9,-10
SMILES,CHOP inhibitor,Hsp70 activator,Mdm2 ligase inh,S1P3 antag
O=C(Nc1ccc(Cl)c(Cl)c1)Nc1ccc(N2CCCC2)c(S(=O)(=O)Nc2ccccc2Cl)c1,79*,0,-11,2
COc1ccc(NC(C)=O)cc1NC(C)C(=O)Nc1ccc(F)c(F)c1F (configuration not stated),13,0,-7,x
CCCC1CCC(c2ccc(/C(N)=N/O)cc2)CC1 (configuration not stated),81*,0,-7,14
Cc1ccc2[nH]c(C)c(CCNC(=O)c3cc4cc([N+](=O)[O-])ccc4oc3=O)c2c1,89*,0,x,5
CC1CC(C)CN(c2cc3c(cc2[N+](=O)[O-])C(=O)N(c2ccccc2)C3=O)C1 (configuration not stated),49,0,6,6
CN(C(=O)COC(=O)/C=C/c1cn(-c2ccccc2)nc1-c1ccc2c(c1)OCCO2)C1CCS(=O)(=O)C1 (configuration not stated),-13,0,-9,8
CCC1(O)CC2CN(CCc3c([nH]c4ccccc34)[C@@](C(=O)OC)(c3cc4c(cc3OC)N(C)C3[C@]45CCN4CC=C[C@@](CC)([C@@H](OC(C)=O)[C@]3(O)C(=O)OC)[C@H]45)C2)C1 (some centres not stated),-5,x,x,x
CCOC(=O)c1ccc(NC(=O)Cn2nnc(-c3ccc(F)cc3)n2)cc1,81*,0,-17,-3
O=c1c2ccc(Cl)cc2[nH]c(=S)n1CCC1=CCCCC1,84*,0,x,-8
CC(CNC(=O)c1ccc(C(C)(C)C)cc1)CN(C)C (configuration not stated),-24,0,-11,-27
O=c1cc(C(F)(F)F)[nH]c2ccc(C(F)(F)F)cc12,-3,x,-8,-6
Cc1ccc2cc(CN(CCCN(C)C)C(=O)NCc3ccccc3)c(=O)[nH]c2c1C,74*,0,-15,-4
CCOc1cc(/C=C2/NC(=O)NC2=O)cc(Br)c1OCc1ccc(C(=O)O)cc1,20,0,-6,-7
O=C1c2ccccc2NC(c2ccccc2Cl)N1N=C1CCCCCC1 (configuration not stated),19,0,-4,4
O=C(NCCC1=CCCCC1)C(=O)NCC(c1ccco1)N1CCN(c2ccc(F)cc2)CC1 (configuration not stated),88*,-1,2,15
COc1ccc(Nc2sc(C(=O)Nc3cccc(Cl)c3)c(N)c2C(=O)Nc2ccccc2OC)cc1,16,0,-14,2
Cc1ccc(S(=O)(=O)NC(CC(=O)n2nc(C)cc2C)c2ccccc2)cc1 (configuration not stated),80*,0,-9,x
O=C(Nc1ccc([N+](=O)[O-])cc1)Nc1ccc(N2CCOCC2)c2nonc12,76*,0,3,1
CCOc1ccc(Nc2ncnc3c2cnn3-c2ccccc2)cc1,101*,0,-7,5
Cc1ccc(C(=O)c2ccc([N+](=O)[O-])cc2)cc1,54,0,-20,x
Cc1ccc(-c2nnn(CC(=O)N(c3cccc(F)c3)C(C(=O)NC(C)(C)C)c3ccco3)n2)o1 (configuration not stated),95*,0,-1,3
Fc1cc(F)c(F)c(SCCc2ccncc2)c1F,7,0,-3,x
Nc1nnnn1/N=C/c1cccc(Oc2ccccc2)c1,-24,0,-17,x
CCCC(=O)NC(c1ccc(OC)cc1)c1ccc2cccnc2c1O (configuration not stated),82*,0,7,-4
COc1ccc(Cn2nnnc2C(C(C)C)N(Cc2ccco2)Cc2cccs2)cc1 (configuration not stated),47,0,-8,54*
COc1ccc(C2=CC3=C(Br)C(=O)C(C)(O)C(=O)C3=CO2)cc1 (configuration not stated),95*,x,-11,x
O=C(Nc1ccccc1)Nc1snnc1C(=O)Nc1cccc(O)c1,78*,0,-3,-2
Cc1ccc(Cl)cc1NC(=O)COC(=O)C1CC1,26,0,-10,-15
Cc1sc(NC(=O)c2ccco2)c(CN2CCN(c3ccccn3)CC2)c1C,48,0,-12,64*
Cc1cnc(C(=O)OCC(=O)NC(=O)NC(C)C)cn1,77*,0,-13,-6
